Published values of several laboratories.
Compare with care: the assays were run in different laboratories.
ADRB2: Beta-2 adrenergic receptor (ADRB2, Homo sapiens, UniProt P07550)
PCNA: Proliferating cell nuclear antigen (PCNA, Homo sapiens, UniProt P12004)
MMP2: 72 kDa type IV collagenase (MMP2, Homo sapiens, UniProt P08253)
F10 trypsin-like site: Coagulation factor X, trypsin-like site (F10, Homo sapiens, UniProt P00742)

Structure (SMILES) | target | test | conditions | quantity | result
NCC(O)c1ccc(O)c(O)c1F (stereo not drawn) | Beta-2 adrenergic receptor (ADRB2, Homo sapiens, UniProt P07550, T164I) | ligand displacement, radioligand | cell membranes | Ki | 38.7 µM
O=C(N[C@H](C(=O)O)C1CCCCC1)c1cc(-c2c(F)cccc2F)n(-c2ccnc3cc(Cl)ccc23)n1 | Neurotensin receptor type 1 (Ntsr1, Rattus norvegicus, UniProt P20789) | calcium signal, antagonist, fluorescence |  | Kb | > 10 µM
NCC(O)c1ccc(O)cc1 (stereo not drawn) | ADRB2 | ligand displacement, radioligand | cell membranes | IC50 | 73.7 µM
CC[C@H](C)[C@H](NC(=O)[C@H](CCCCN)NC(=O)[C@H](CO)NC(=O)[C@H](CC(=O)O)NC(=O)[C@H](CCCCN)NC(=O)[C@H](CCCCN)NC(=O)CNC(=O)[C@H](Cc1c[nH]cn1)NC(=O)[C@@H](N)CCC(N)=O)C(=O)N[C@H](C(=O)N[C@@H](CC(=O)O)C(=O)N[C@@H](Cc1c[nH]cn1)C(=O)N[C@@H](Cc1ccccc1)C(=O)N[C@@H](C)C(=O)N[C@@H](CCCNC(=N)N)C(=O)N[C@@H](CC(C)C)C(=O)N1CCC[C@H]1C(=O)N[C@@H](CCCCN)C(=O)N[C@@H](C)C(=O)O)[C@@H](C)O | PCNA | binding, ITC | pH 7.4 | Kd | 1.65 µM
CC#CCOc1ccc(S(=O)(=O)CC2CS2)cc1 (racemic) | MMP2 | enzyme activity, inhibitor, fluorescence |  | IC50 | 26 µM
c1ccc2c(c1)-c1cccc3cccc-2c13 | Cytochrome P450 1B1 (CYP1B1, Homo sapiens, UniProt Q16678) | binding, absorbance | pH 7.4 | Kd | 1.6 µM
O=C1C2(Cl)C3(Cl)C4(Cl)C(Cl)(Cl)C5(Cl)C3(Cl)C1(Cl)C5(Cl)C24Cl (stereo not drawn) | Histone-lysine N-methyltransferase SETD7 (SETD7, Homo sapiens, UniProt Q8WTS6) | enzyme activity, inhibitor |  | IC50 | > 333 µM
CC(C)C[C@H](NC(=O)[C@H](CCC(N)=O)NC(=O)[C@H](CC(C)C)NC(=O)[C@H](CO)NC(=O)[C@H](CO)NC(=O)[C@@H]1CCCN1C(=O)[C@H](Cc1c[nH]c2ccccc12)NC(=O)[C@H](CCC(N)=O)NC(=O)[C@H](Cc1c[nH]c2ccccc12)NC(=O)[C@H](Cc1c[nH]c2ccccc12)NC(=O)[C@@H](N)Cc1c[nH]cn1)C(=O)N[C@@H](CCCNC(=N)N)C(=O)NCC(=O)NCC(=O)NCC(=O)N[C@@H](CO)C(=O)O | MMP2 | enzyme activity, inhibitor, fluorescence |  | IC50 | 0.078 µM
CC[C@H](C)[C@H](NC(=O)[C@H](CCCNC(=N)N)NC(=O)[C@H](CO)NC(=O)[C@H](CC(=O)O)NC(=O)[C@H](CCCCN)NC(=O)[C@H](CCCCN)NC(=O)CNC(=O)[C@H](Cc1c[nH]cn1)NC(=O)[C@@H](N)CCC(N)=O)C(=O)N[C@H](C(=O)N[C@@H](CC(=O)O)C(=O)N[C@@H](Cc1c[nH]cn1)C(=O)N[C@@H](Cc1ccccc1)C(=O)N[C@@H](CCSC)C(=O)N[C@@H](CCCNC(=N)N)C(=O)N[C@@H](CC(C)C)C(=O)N1CCC[C@H]1C(=O)N[C@@H](CCCCN)C(=O)N[C@@H](C)C(=O)O)[C@@H](C)O | PCNA | binding, ITC | pH 7.4 | Kd | 6.67 µM
O=C(N[C@H]1COC(=O)[C@@H](NC(=O)c2cccc(O)c2[O-])COC(=O)[C@@H](NC(=O)c2cccc(O)c2[O-])COC1=O)c1cccc(O)c1[O-].[Fe+3] | Neutrophil gelatinase-associated lipocalin (LCN2, Homo sapiens, UniProt P80188, C107S) | binding, fluorescence | pH 5.5 | Kd | 0.00015 µM
CCCCOc1ccc(C(=O)CCN2CCCCC2)cc1 | Histamine H3 receptor (HRH3, Homo sapiens, UniProt Q9Y5N1) | ligand displacement, radioligand |  | IC50 | 3.89 µM
CC(C)(C)[C@H](NC(=O)[C@H](CCCNC(=N)N)NC(=O)Cc1ccc(CN)cc1)C(=O)N[C@@H](CCONC(=N)N)C(=O)NCc1ccc(C(=N)N)cc1 | F10 trypsin-like site | enzyme activity, inhibitor | pH 8 | Ki | 28 µM
CC[C@H](C)[C@H](NC(=O)[C@H](CCCCN)NC(=O)[C@H](CO)NC(=O)[C@H](C)NC(=O)[C@H](CCCCN)NC(=O)[C@H](CCCCN)NC(=O)CNC(=O)[C@H](Cc1c[nH]cn1)NC(=O)[C@@H](N)CCC(N)=O)C(=O)N[C@H](C(=O)N[C@@H](CC(=O)O)C(=O)N[C@@H](Cc1c[nH]cn1)C(=O)N[C@@H](Cc1ccccc1)C(=O)N[C@@H](CCSC)C(=O)N[C@@H](CCCNC(=N)N)C(=O)N[C@@H](CC(C)C)C(=O)N1CCC[C@H]1C(=O)N[C@@H](CCCCN)C(=O)N[C@@H](C)C(=O)O)[C@@H](C)O | PCNA | binding, ITC | pH 7.4 | Kd | 2.45 µM
CC(=O)N[C@@H](C)C(=O)N1CCC[C@H]1C(=O)N[C@@H](CC(C)C)C(=O)N[C@H](C(=O)N[C@@H](CCCNC(=N)N)C(=O)NCC(=O)N[C@@H](CO)C(=O)N[C@@H](CS)C(=O)N[C@@H](CCCNC(=N)N)C(=O)N[C@@H](CCCCN)C(=O)N[C@@H](CCCNC(=N)N)C(=O)N[C@@H](CC(N)=O)C(=O)N[C@@H](CCCNC(=N)N)C(=O)N[C@@H](CO)C(=O)N1CCC[C@H]1C(=O)N[C@@H](CCC(=O)O)C(=O)N[C@@H](CCCNC(=N)N)C(N)=O)[C@@H](C)O | WD repeat-containing protein 5 (WDR5, Homo sapiens, UniProt P61964) | binding, ITC | pH 7 | Kd | 14.6 µM
O=C(CCCCCCNC(=O)c1cnc(N(c2ccccc2)c2ccccc2)nc1)NO | Polyamine deacetylase HDAC10 (HDAC10, Homo sapiens, UniProt Q969S8) | enzyme activity, inhibitor, fluorescence |  | IC50 | 0.466 µM
CC(C)(C)[C@H](NC(=O)[C@H](CCONC(=N)N)NC(=O)Cc1ccc(CN)cc1)C(=O)N[C@@H](CCCCN)C(=O)NCc1ccc(C(=N)N)cc1 | F10 trypsin-like site | enzyme activity, inhibitor | pH 8 | Ki | 18 µM
CC[C@H](C)[C@H](NC(=O)[C@H](CCCCN)NC(=O)[C@H](CO)NC(=O)[C@H](CC(=O)O)NC(=O)[C@H](CCCCN)NC(=O)[C@H](CCCCN)NC(=O)CNC(=O)[C@H](Cc1c[nH]cn1)NC(=O)[C@@H](N)CCC(N)=O)C(=O)N[C@H](C(=O)N[C@@H](CC(=O)O)C(=O)N[C@@H](Cc1c[nH]cn1)C(=O)N[C@@H](C)C(=O)N[C@@H](CCSC)C(=O)N[C@@H](CCCNC(=N)N)C(=O)N[C@@H](CC(C)C)C(=O)N1CCC[C@H]1C(=O)N[C@@H](CCCCN)C(=O)N[C@@H](C)C(=O)O)[C@@H](C)O | PCNA | binding, ITC | pH 7.4 | Kd | 41.3 µM
NCC(O)c1cc(O)c(O)cc1F (stereo not drawn) | ADRB2 | ligand displacement, radioligand | cell membranes | Ki | 1160 µM
